For 95 compounds, inhibition of corepressor binding results are on record in PubChem BioAssay AID2300 (The Scripps Research Institute Molecular Screening Center, 2010).

Screen size: about 320,000 compounds; about 380 (0.12%) were called active. The full list was thinned out, with actives kept by preference. A number with no mark means an inactive call.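 The calls were made as follows: active = percent inhibition above the cutoff of mean plus 3 SD of all tested compounds, set per screening campaign (cut at about 20% in these data); inactive = the rest.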

Photoreceptor-specific nuclear receptor (Homo sapiens), sequence (Q9Y5X4 whole entry, looked up): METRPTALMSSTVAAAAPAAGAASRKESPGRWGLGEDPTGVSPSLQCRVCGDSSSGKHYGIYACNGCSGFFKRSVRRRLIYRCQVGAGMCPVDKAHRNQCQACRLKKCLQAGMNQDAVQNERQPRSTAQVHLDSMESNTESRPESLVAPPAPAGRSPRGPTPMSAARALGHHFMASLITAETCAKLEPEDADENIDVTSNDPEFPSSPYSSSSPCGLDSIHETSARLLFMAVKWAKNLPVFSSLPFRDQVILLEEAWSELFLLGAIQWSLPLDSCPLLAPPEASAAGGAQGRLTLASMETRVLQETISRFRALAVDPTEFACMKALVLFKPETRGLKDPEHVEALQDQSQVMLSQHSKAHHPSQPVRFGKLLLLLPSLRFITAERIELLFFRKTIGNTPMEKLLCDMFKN

The target in this experiment is Photoreceptor-specific nuclear receptor (Homo sapiens) (UniProt Q9Y5X4). Description: inhibitors of NR2E3-RetCOR corepressor binding, primary screen, NR2E3 agonist project, biochemical, TR-FRET, GST-NR2E3, biotin-RetCOR (AID 2300).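 Also: 0% = DMSO wells and 100% = biotin wells as full block of FRET.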 The settings on record: 1536-well, at 4.78 µM, active compounds read high. Summed up:
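Format: 1536-well format; test system: GST-NR2E3 and biotin-RetCOR proteins; read-out basis: percent inhibition of TR-FRET ratio; timing: 5 h incubation at 4 °C; detection: time-resolved FRET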
For `CCCOn1c(-n2nc(C)cc2C)nc2ccccc2c1=O`, the inhibition of corepressor binding is -0.33%.

With `O=c1[nH]c(CCl)nc2cc(-c3ccc(Cl)cc3)sc12`, the inhibition of corepressor binding was 1.58%.

In the case of `CC(=O)c1sc2nc(SCC(=O)N3CCCCC3)[nH]c(=O)c2c1C`, the inhibition of corepressor binding is 29.3% (active).

With `COc1ccc2cc(-c3[nH]ncc3CNCCn3nc(C)cc3C)ccc2c1`, the inhibition of corepressor binding was 1.22%.

With `COc1cc([C@H](Cc2ccccc2)NC(C)=O)oc(=O)c1`, the inhibition of corepressor binding was -1.34%.

For the compound `NC(=O)c1cc(S(=O)(=O)NCCCc2ccco2)cs1`, the inhibition of corepressor binding is 2.54%.

In the case of `Cc1ccc(C(C)C)c(OCc2nnc(SCC(=O)Nc3nccs3)n2C)c1`, the inhibition of corepressor binding is 2.5%.

As for `O=C(N[C@@H](Cc1ccccc1)C(=O)OCc1ccccc1)c1nc[nH]c1C(=O)NC1CCNCC1`, the inhibition of corepressor binding is 1.4%.

For `O=C(CCc1ccc(S(=O)(=O)N2CCOCC2)cc1)Nc1ccc2ccccc2c1`, the inhibition of corepressor binding was 0.61%.

In the case of `COc1ccc(NC(=O)CN2C(=O)C(c3ccccc3)=NC23CCCCCC3)cc1OC`, the inhibition of corepressor binding is 1.4%.

`Cc1coc2c(O)cc3c(c12)OC1(N2CCCCC2)C(=O)NCCCC31` (stereo not given): the inhibition of corepressor binding is -2.68%.

In the case of `N#Cc1c(N)nc2c3c(sc(=N)c2c1N)NC(=O)CC3c1ccccc1Cl` (stereo not given), the inhibition of corepressor binding was 27.7% (active).

On to `COc1ccc(NC(=O)CSc2nnc(Cc3ccccc3)c(=O)n2N)cc1`, for which the inhibition of corepressor binding was -3.17%.

Consider `CSc1sc(C)cc1C1C(C#N)=C(N)N(c2cccnc2)C2=C1C(=O)CCC2` (stereo not given), for which the inhibition of corepressor binding is 0.82%.

As to `Cc1ccc(S(=O)(=O)NC2(C(F)(F)F)NC(=O)N(CCc3ccccc3)C2=O)cc1` (stereo not given), the inhibition of corepressor binding was 1.1%.

As for `O=C(/C=N/O)Nc1ccccc1`, the inhibition of corepressor binding was -4.21%.

Turning to `CCOc1ccc(OCC)c(NC(=O)C(NS(=O)(=O)c2ccc3c(c2)oc(=O)n3C)C(C)C)c1` (stereo not given), the inhibition of corepressor binding was 5.32%.

Regarding `CCCCSc1nc2c(c(=O)n1CC)SC(C)C2` (stereo not given), the inhibition of corepressor binding is 4.84%.

On to `COc1ccc(C(=O)OCC(=O)c2ccc(Cl)s2)c(OC)c1OC`, for which the inhibition of corepressor binding is -1.77%.

As to `O=C(Nc1ccccc1Cl)NC1(C(=O)N2CCOCC2)CCCCC1`, the inhibition of corepressor binding is 1.2%.

Turning to `O=C(CSc1nc2c(cnn2-c2ccc(F)cc2)c(=O)[nH]1)N1CCCCCC1`, the inhibition of corepressor binding is -0.57%.

On to `Cc1nc(SCC(=O)NC2CCCC2)[nH]c(=O)c1C`, for which the inhibition of corepressor binding is -2.03%.

As to `COc1ccccc1C(C)NC(=O)Cc1ccsc1` (stereo not given), the inhibition of corepressor binding is 2.21%.

As for `CN(Cc1ccccc1Cl)C(=O)C1CCC(=O)N(CCc2cccc(F)c2)C1` (stereo not given), the inhibition of corepressor binding was -0.98%.

As for `CCOc1cc(NC(=O)CCl)c(OCC)cc1NC(C)=O`, the inhibition of corepressor binding was -2.07%.

With `COc1cc(C2C3C(=O)N(c4ccccc4)C(=O)C3ON2c2ccccc2)ccc1O` (stereo not given), the inhibition of corepressor binding is 1.53%.

As for `C=CCOc1cccc(C2C(C(=O)c3ccc(C)o3)=C(O)C(=O)N2CCCn2ccnc2)c1` (stereo not given), the inhibition of corepressor binding was 25.8% (active).

As to `CCOc1ccccc1N(CC(=O)NC1CCCCC1)C(=O)CCCC(=O)Nc1ccccn1`, the inhibition of corepressor binding is 2.15%.

As for `CCc1nn(CCCC(=O)NCc2ccc(C)cc2)c(=O)c2cc3occc3n12`, the inhibition of corepressor binding was 1.62%.

On to `O=C(NCc1ccccn1)c1ccc2nc(-c3ccco3)c(-c3ccco3)nc2c1`, for which the inhibition of corepressor binding is 9.85%.

For the compound `O=C(NCC(c1ccco1)N1CCc2ccccc21)c1cccc(F)c1` (stereo not given), the inhibition of corepressor binding is -1.2%.

In the case of `COCCNC(=O)CN1C(=O)CSc2ncccc21`, the inhibition of corepressor binding was 4.79%.

`CC(=O)COc1ccc2c(-c3ccccc3)cc(=O)oc2c1`: the inhibition of corepressor binding was 3.24%.

On to `C=C1c2c(Cl)ccc(O)c2C(O)=C2C(=O)[C@]3(O)C(O)=C(C(N)=O)C(=O)[C@@H](N(C)C)[C@@H]3[C@@H](O)C12` (stereo not given in full), for which the inhibition of corepressor binding was 3.15%.

On to `N=c1n(CCc2ccccc2)c2ccccc2n1Cc1ccccc1F`, for which the inhibition of corepressor binding was -5.83%.

As to `N#Cc1ccc(C(=O)OCC(=O)NC(=O)NC2CCCCC2)cc1`, the inhibition of corepressor binding is 0.11%.

In the case of `Cc1ccc(CC(=O)Nc2ccc(S(=O)(=O)N3CCOCC3)cc2)cc1C`, the inhibition of corepressor binding is 1.54%.

In the case of `CCCC(=O)n1nc(NCc2ccc(OC)cc2)nc1NCc1ccc(OC)cc1`, the inhibition of corepressor binding was -0.61%.

On to `COc1ccc(CNC(=O)CN(Cc2ccc(Cl)cc2)S(C)(=O)=O)cc1`, for which the inhibition of corepressor binding was -2.12%.

As to `O=c1ccc2c(-c3ccccc3S(=O)(=O)O)c3ccc(O)c(O)c3oc-2c1O`, the inhibition of corepressor binding is 13.9%.

On to `Cc1c(Cl)c([N+](=O)[O-])nn1CC(=O)NCCCN1CCOCC1`, for which the inhibition of corepressor binding is 4.17%.

For the compound `OC(c1ccccc1)c1nccn1Cc1ccccc1` (stereo not given), the inhibition of corepressor binding was -1.45%.

For the compound `CC(=O)N1CCSc2ccc(S(=O)(=O)N3CCC(C)CC3)cc21`, the inhibition of corepressor binding is -0.82%.

As for `O=C(CNC(=O)c1ccc(Br)o1)NCC1CCCO1` (stereo not given), the inhibition of corepressor binding was 1.48%.

For `CCN1CCN(C(=O)C2(NC(=O)Nc3cccc(F)c3)CCCCC2)CC1`, the inhibition of corepressor binding was 2.38%.

For the compound `COc1ccc(-c2cc(C(=O)N/N=C/c3cccnc3)c3ccccc3n2)c(OC)c1`, the inhibition of corepressor binding is 6.06%.

Take `CC(=O)Nc1sc2c(c1C(c1cccc(F)c1)N1CCN(CCO)CC1)CCCC2` (stereo not given): the inhibition of corepressor binding was 2.91%.

Consider `CCN(CC)Cc1csc2ccc(Br)cc12`, for which the inhibition of corepressor binding was -3.8%.

In the case of `COCCNC(=O)Nc1ccc2nc(-c3ccco3)c(-c3ccco3)nc2c1`, the inhibition of corepressor binding was 30.4% (active).

For the compound `O=S(=O)(Nc1n[nH]c(C(F)(F)F)n1)c1ccccc1`, the inhibition of corepressor binding is 6.01%.

`CC1(C)Cc2ccccc2-c2nc(CN3CCOCC3)[nH]c(=O)c21`: the inhibition of corepressor binding was 0.32%.

For `Cc1ccc(CN2CCN(Cc3ccc(OCCO)cc3)CC2CCO)o1` (stereo not given), the inhibition of corepressor binding is 3.85%.

For the compound `CCOc1ccc(NC(=O)N2CC=C(n3c(=O)[nH]c4ccccc43)CC2)cc1`, the inhibition of corepressor binding was 1.76%.

As to `COc1ccc2oc(C(=O)N(CC(C)C)C3CCS(=O)(=O)C3)c(C)c2c1` (stereo not given), the inhibition of corepressor binding is 3.14%.

Regarding `CCCc1cc(=O)[nH]c(SCC(=O)Nc2sc3c(c2C#N)CCCC3)n1`, the inhibition of corepressor binding was 1.75%.

Turning to `Cc1ccc(Nc2nc(Cl)c(C=O)s2)cc1`, the inhibition of corepressor binding was 3.15%.

`CN(c1ccccc1)S(=O)(=O)c1cccc(NC(=O)Cc2ccc(Cl)cc2)c1`: the inhibition of corepressor binding is 4.43%.

In the case of `O=c1cnnc(Nc2ccccc2F)[nH]1`, the inhibition of corepressor binding was 3.47%.

Consider `CC(C)CCNC(=O)C1CCCN(S(=O)(=O)c2ccc(F)cc2)C1` (stereo not given), for which the inhibition of corepressor binding was 2.4%.

As for `Cn1cc(CN2CCCC(CO)C2)c(-c2ccc(Oc3ccccc3)cc2)n1` (stereo not given), the inhibition of corepressor binding was -0.36%.

`O=C(COC(=O)CNS(=O)(=O)c1ccc(F)c(F)c1F)NC1CCCC1`: the inhibition of corepressor binding is 1.54%.

Take `O=C1C(=O)N(CCN2CCOCC2)C(c2ccccn2)/C1=C(/O)c1ccc(Cl)cc1` (stereo not given): the inhibition of corepressor binding is -1.05%.

For `CCOc1ccc2nc(C(=O)N3CCCC(C)C3)sc2c1` (stereo not given), the inhibition of corepressor binding was -1.62%.

Turning to `CC[C@@H](C)[C@@H](C(=O)N1CCN(C(=O)OC(C)(C)C)CC1)n1cc(CCC(=O)O)nn1`, the inhibition of corepressor binding was 2.89%.

Take `O=C(COc1coc(CN2CCN(c3ccccc3F)CC2)cc1=O)N1CCc2ccccc21`: the inhibition of corepressor binding is -1.02%.

Regarding `CCOC(=O)c1c(NC(=O)CSc2nnc(CNc3ccc(C)cc3C)o2)sc(C)c1C`, the inhibition of corepressor binding is -0.79%.

In the case of `CCOc1cc(C(=O)Nc2ccc(S(=O)(=O)Nc3cnc4ccccc4n3)cc2)cc(OCC)c1OCC`, the inhibition of corepressor binding is 0.9%.

Regarding `O=c1[nH]cccc1-c1nc2ccccc2n1Cc1ccc(Cl)cc1`, the inhibition of corepressor binding was 5.14%.

For the compound `CC(=O)c1cccc(NC(=O)CN2C(=O)c3cccnc3Oc3ccc(Cl)cc32)c1`, the inhibition of corepressor binding is 1.24%.

Take `C=CCOc1cccc(C2C(C(=O)c3ccc(C)o3)=C(O)C(=O)N2c2nnc(C)s2)c1` (stereo not given): the inhibition of corepressor binding is 14.1%.

For `O=C(OCC1O[C@@H](OC(=O)c2cc(O)c(O)c(O)c2)[C@@H](OC(=O)c2cc(O)c(O)c(O)c2)[C@@H](OC(=O)c2cc(O)c(O)c(O)c2)[C@@H]1OC(=O)c1cc(O)c(O)c(O)c1)c1cc(O)c(O)c(O)c1` (stereo not given in full), the inhibition of corepressor binding is 11.9%.

In the case of `CC[N+](C)(CC)CCC[n+]1c(-c2ccccc2)c2cc(N)ccc2c2ccc(N)cc21`, the inhibition of corepressor binding is 41.5% (active).

`O=C(C1=C(O)C(=O)N(Cc2ccccc2)C1c1ccco1)c1ccco1` (stereo not given): the inhibition of corepressor binding is 13%.

Consider `CSc1nc2c(c(=O)[nH]1)C(c1cccc(Cl)c1Cl)CC(=O)N2` (stereo not given), for which the inhibition of corepressor binding was 5.66%.

Turning to `O=C(NCCCN1CCOCC1)C1CCCN(S(=O)(=O)N2CCCCC2)C1` (stereo not given), the inhibition of corepressor binding is 0.58%.

Consider `CCCCC(=O)Nc1c2c(nn1-c1ccc([N+](=O)[O-])cc1)CS(=O)(=O)C2`, for which the inhibition of corepressor binding was 2.14%.

Turning to `CC1(C)CN(c2ccc(-c3ccnc4ncnn34)cc2)C1=O`, the inhibition of corepressor binding is -0.76%.

Consider `NS(=O)(=O)c1ccc(NC2=CC(c3ccc(F)cc3)N(c3ccc(S(N)(=O)=O)cc3)C2=O)cc1` (stereo not given), for which the inhibition of corepressor binding was 1.09%.

On to `COc1ccc(C2c3[nH]c4ccccc4c3CCN2CCCn2cccn2)cc1C` (stereo not given), for which the inhibition of corepressor binding was 1.77%.

Take `CCC[C@H]1CCCC/C=C\CCCC(=O)OCCN1C(=O)OC(C)(C)C`: the inhibition of corepressor binding was -1.54%.

Regarding `COc1cccc(N2C(=O)CN(Cc3ccccc3)C2=S)c1`, the inhibition of corepressor binding is -3.57%.

For the compound `Cc1ccc(NC(=O)C2(N3CCC3=O)CCCCC2)cc1`, the inhibition of corepressor binding was 3.49%.

Regarding `O=C(NCCO)C(=O)NCC(c1ccc2c(c1)OCO2)N1CCN(c2ccc(F)cc2)CC1` (stereo not given), the inhibition of corepressor binding is -1.84%.

Turning to `CC(C)c1ccc(C2C(C(=O)c3ccco3)=C(O)C(=O)N2CC2CCCO2)cc1` (stereo not given), the inhibition of corepressor binding is 22.2% (active).

Regarding `C=CCNC(=O)CSc1nc2sc(C)c(C)c2c(=O)[nH]1`, the inhibition of corepressor binding is -1.07%.

Regarding `CSc1sc(C(=O)NC(=O)NCc2cccnc2)c(C)c1-c1ccon1`, the inhibition of corepressor binding is -5.08%.

Regarding `Fc1ccc(CNc2nc3ccccc3n3nnnc23)cc1`, the inhibition of corepressor binding was -0.09%.

For `O=C(COC(=O)c1ccccc1SCC(=O)NC1CCCCC1)NC1CCCCC1`, the inhibition of corepressor binding was -5.62%.

In the case of `Cc1ccc(C(=O)N/C(=C/c2ccc(-c3cccc([N+](=O)[O-])c3)o2)C(=O)NCCCN(C)C)cc1`, the inhibition of corepressor binding is -3.84%.

`COCC(=O)N1CCCC(C(=O)c2ccc(C(F)(F)F)cc2)C1` (stereo not given): the inhibition of corepressor binding was 3.84%.

As for `CCN(CC)S(=O)(=O)c1ccc(N(C)Cc2cccc(OC)c2OC)nc1`, the inhibition of corepressor binding is -0.21%.

Take `CCc1ccc(CN(C)C(=O)C2CCC(=O)N(Cc3cccc(OC)c3)C2)nc1` (stereo not given): the inhibition of corepressor binding is -4.58%.

For `CCOc1ccc(C(=O)Nc2cc(Cl)ccc2-n2cncn2)cc1OC`, the inhibition of corepressor binding is 1.32%.

Consider `COc1cc2[nH]c(=S)n(Cc3ccc(F)cc3)c(=O)c2cc1OC`, for which the inhibition of corepressor binding is -2.77%.

With `CN(Cc1ccccc1F)C(=O)C(Cc1ccccc1)NC(=O)c1ccccc1` (stereo not given), the inhibition of corepressor binding was 0.68%.
